Data on 13 molecules can be found in PubChem BioAssay.

Activity calls are given as the source filed them.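 The calls were made as follows, unless noted: active = fluorescence slope after compound addition differing from the mean of all screened samples at 99.7% confidence, in either direction; inactive = the rest.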

Usually inhibition stands for the drop in the measured response relative to a control, in per cent.

Assay [1] in a line: inhibitors of TNFa-induced NFkB p65 translocation, primary screen, imaging, HUVEC, MLSMR starter and 10KST1 sets (AID 438;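 active = inhibition above 20% together with a positive visual image hit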;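 also: compound added about 3h40 before a 20 min TNFalpha stimulation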;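 as to inhibition: signal is the nuclear over cytoplasmic p65 intensity ratio per well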). The settings on record: HUVEC TNFa-induced p65 nuclear translocation; cell count: measured here: nuclei count (cytotoxicity indicator), at 2.08 µM; inhibition: at 2 µM, stronger effect = higher value, 0% TNFa-plus-vehicle, 100% no-TNFa wells.
A short description of assay [2]: endothelial E-selectin expression blockers – imaging, HUVEC, immunofluorescence, MLSMR starter and 10KST1 sets, primary screen (AID 487;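 active = visually confirmed hit in the image check and inhibition above 20%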;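 as to inhibition: signal is fraction of cell area covered by stained E-selectin grains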;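 as to nuclei count: 100% = median nuclei count of all wells on the same plate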). The settings on record: HUVEC TNFalpha-induced E-selectin immunofluorescence imaging, at 2 µM; inhibition: stronger effect = higher value; nuclei count: measured here: cell number, toxicity.
Assay [3] is described as follows: Primary imaging screen for DUSP6 inhibitors that restore phospho-Erk in transfected HeLa cells, chemical complementation (AID 609;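 active = compounds giving at least 50% inhibition in the cell-based MKP-3 phosphatase rescue imaging test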;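 as to inhibition: phospho-Erk level distribution per well compared with pooled transfected vehicle control wells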). The note with it: HeLa MKP-3 transfected, phospho-Erk imaging KS statistic, at 10 µM, cells stimulated with TPA for 15 min.
Assay [4] addresses Dual specificity protein phosphatase 6 (Homo sapiens) (UniProt Q16828). The assay is described as above. The settings on record: HeLa MKP-3 transfected, phospho-Erk imaging KS statistic; at 10 µM; stronger effect = higher value; cells stimulated with TPA for 15 min.
Assay [5] has as its target Voltage-gated potassium channel subunit beta-2 (Rattus norvegicus) (UniProt P62483). Briefly: inhibitors of rat Kvbeta2 reductase activity – biochemical, NADPH fluorescence, primary screen (AID 622;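 active = fluorescence slope higher than the sample average by over 3 SD, cut at about -0.22 in these data, passing the limit was not always enough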;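 also: slope of raw intensity against log time taken from 70 to 1610 s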). The note with it: recombinant KvBeta, 4-cyanobenzaldehyde reduction, at 10 µM, stronger effect = higher value.
Assay [6] shares this target. Briefly: enhancers of rat Kvbeta2 NADPH turnover – biochemical, NADPH fluorescence, primary screen (AID 623;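 active = NADPH fluorescence slope more negative than the mean of all samples by about 3 SD, 99.7% confidence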;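 also: fluorescence intensity change per second fitted from 20 to 320 s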). The note with it: Recombinant KvBeta, NADPH fluorescence decrease slope, 10 min; at 10 µM; stronger effect = lower value.
Assay [7] addresses Alpha-2C adrenergic receptor (Homo sapiens) (UniProt P18825). Briefly: compounds altering alpha2C-coupled GIRK flux – cell-based, HEK293 alpha2C/GIRK1/2, thallium flux, primary screen (AID 624).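 Also: slope of fluorescence ratio to pre-addition baseline per second over 15 to 24 s.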 The settings on record: thallium flux BTC fluorescence, at 10 µM, actives lie on both sides.
Assay [8] is described as follows: inhibitors of larval lipid processing in zebrafish, primary screen, whole organism, PED6 fluorescence, gall bladder and intestine (AID 686;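 active = a full or partial loss of lipid-probe fluorescence in the fish gall bladder, intestine or both, judged by eye; inactive = no fluorescence loss, or compound toxic to the fish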;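 also: larvae 5 to 7 days old with five fish per well; signal comes from phospholipase A2 cleavage of quenched PED6 carried via bile; overnight exposure to compound and PED6 before scoring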). The note with it: Zebrafish larvae PED6 lipid processing, fluorescence scoring; screened at 20 µM (by protocol). In a few lines: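 Test system – live zebrafish larvae aged 5-7 days, whole organism · Buffer or medium – E3 fish medium · Reagent – quenched phospholipase substrate PED6, 100 nM final, ingested by larvae · Doses – 20 µM single dose · Incubation – overnight compound and PED6 incubation · Technique – visual fluorescence microscopy scoring of gall bladder, gut · Read-out basis – visual per-well fluorescence inhibition score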

The nature of assay [9]: loss of swimming-algae plug formation – whole organism, Chlamydomonas reinhardtii, WT vs cilia-less mutant, absorbance, 96-well, primary screen (AID 463189;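 active = inhibition at or above 50% relative to wild type and mutant plate controls; inactive = inhibition below 50%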;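 also: 0% = wild type cc124 cells in DMSO and 100% = ciliumless bld1 mutant cells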). The settings on record: Chlamydomonas reinhardtii gravitaxis, OD600 absorbance, 2 days; at 10 µM; stronger effect = higher value.
[10] abbreviates: measured here: cell density z-score.
Where [11] appears, read: measured here: nuclear c-Myc green intensity z-score.
Where [12] appears, read: measured here: nuclear pErk red intensity z-score, stronger effect = higher value.

Sequence of Dual specificity protein phosphatase 6 (Homo sapiens) (Q16828 whole entry, looked up): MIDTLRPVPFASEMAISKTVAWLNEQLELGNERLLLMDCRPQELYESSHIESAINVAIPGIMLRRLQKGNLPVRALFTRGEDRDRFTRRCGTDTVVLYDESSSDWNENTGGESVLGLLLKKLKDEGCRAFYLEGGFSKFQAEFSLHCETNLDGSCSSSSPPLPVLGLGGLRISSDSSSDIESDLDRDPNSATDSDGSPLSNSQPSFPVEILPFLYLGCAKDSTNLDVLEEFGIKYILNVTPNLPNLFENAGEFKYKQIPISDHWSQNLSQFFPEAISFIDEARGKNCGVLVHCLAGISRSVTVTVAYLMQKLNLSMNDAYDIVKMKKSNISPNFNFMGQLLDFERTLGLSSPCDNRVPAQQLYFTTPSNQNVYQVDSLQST
Sequence of Alpha-2C adrenergic receptor (Homo sapiens) (P18825 whole entry, looked up): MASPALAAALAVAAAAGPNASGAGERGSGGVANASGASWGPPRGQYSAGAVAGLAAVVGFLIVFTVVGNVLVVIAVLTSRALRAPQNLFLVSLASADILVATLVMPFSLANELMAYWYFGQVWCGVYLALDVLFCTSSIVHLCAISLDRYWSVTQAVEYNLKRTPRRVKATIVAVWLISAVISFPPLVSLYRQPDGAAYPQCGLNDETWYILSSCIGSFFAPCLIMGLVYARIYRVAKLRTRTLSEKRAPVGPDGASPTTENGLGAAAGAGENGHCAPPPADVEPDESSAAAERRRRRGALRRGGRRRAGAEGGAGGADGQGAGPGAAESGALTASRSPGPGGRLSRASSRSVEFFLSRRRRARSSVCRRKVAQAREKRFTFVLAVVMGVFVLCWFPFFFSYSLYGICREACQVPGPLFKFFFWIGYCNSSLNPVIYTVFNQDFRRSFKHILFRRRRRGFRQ
Sequence of Voltage-gated potassium channel subunit beta-2 (Rattus norvegicus) (P62483 whole entry, looked up): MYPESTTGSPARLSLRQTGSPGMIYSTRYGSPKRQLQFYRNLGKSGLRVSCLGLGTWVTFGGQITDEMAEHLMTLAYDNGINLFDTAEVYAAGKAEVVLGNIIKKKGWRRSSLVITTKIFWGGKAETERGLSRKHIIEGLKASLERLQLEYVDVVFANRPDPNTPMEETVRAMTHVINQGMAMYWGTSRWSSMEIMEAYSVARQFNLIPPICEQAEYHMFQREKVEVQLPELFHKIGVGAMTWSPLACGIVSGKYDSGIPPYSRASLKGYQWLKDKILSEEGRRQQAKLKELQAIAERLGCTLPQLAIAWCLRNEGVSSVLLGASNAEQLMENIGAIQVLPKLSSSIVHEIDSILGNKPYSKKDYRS

For the molecule `CNC(=O)c1cc2c(ccc3ccccc32)oc1=N`, the cell count in [1] stood at 498. The inhibition in [1] is -4% (inactive); in assay [2] it was -64.4% (inactive); in assay [4], -0.159% (inactive); in assay [9], 0.922% (inactive). The molecule further came in with a nuclei count in assay [2] of 134%. For the same molecule, the z-score in assay [3] (setting [10]) is 0.106; in assay [3] (setting [11]) it was 1.1; in [3] (setting [12]), -0.558. For the same molecule, the fluorescence slope in assay [5] was -0.075 (active). In addition, the NADPH fluorescence slope in assay [6] was -2.6e-05 (inactive). In addition, the slope in [7] was 0.00187 (inactive). The outcome in [8] was inactive.

For `Cc1ccc(C#N)c(SCc2cc3c(cc2Cl)OCO3)n1`, the cell count in assay [1] stood at 538. The inhibition is -31.1% (inactive) in [1], -76.1% (inactive) in assay [2], -2.47% (inactive) in assay [4] and 28.8% (inactive) in [9]. The molecule also yielded a nuclei count in assay [2] of 159%. Also, the z-score in [3] (setting [10]) is -0.24; in [3] (setting [11]) it was -0.891; in assay [3] (setting [12]), -0.243. Further, the fluorescence slope in assay [5] was -0.515 (inactive). Besides, the NADPH fluorescence slope in assay [6] is -6.3e-05 (inactive). Moreover, the slope in assay [7] was 0.00686 (inactive). In addition, the result in assay [8] was inactive.

For `O=C1CC(NCc2ccc3c(c2)OCO3)C(=O)N1Cc1ccc2c(c1)OCO2` (centres undefined), the cell count in [1] amounted to 521. The inhibition is 5.6% (inactive) in [1], -127% (inactive) in assay [2], 15.8% (inactive) in assay [4] and 17.7% (inactive) in assay [9]. The molecule also came in with a nuclei count in assay [2] of 139%. In addition, the z-score is 0.834 in assay [3] (setting [10]), 0.684 in [3] (setting [11]) and -0.627 in [3] (setting [12]). The fluorescence slope in assay [5] was -0.505 (inactive). Besides, the NADPH fluorescence slope in assay [6] is -3.7e-05 (inactive). In addition, the slope in assay [7] was 0.00655 (inactive). Besides, the molecule was classed as inactive in assay [8].

Turning to `Cc1nnc(C)n1/N=C/c1cccn1C`, in assay [1], the cell count was 300. The inhibition in assay [1] is -9.7% (inactive); in assay [2], -14.9% (inactive); in assay [4], 3.5% (inactive); in [9] it was -5.16% (inactive). For the same molecule, in assay [2], the nuclei count turned out to be 136%. The z-score is -0.977 in assay [3] (setting [10]), 2.09 in assay [3] (setting [11]) and -1.42 in assay [3] (setting [12]). Besides, the fluorescence slope in [5] was -0.412 (inactive). Further, the NADPH fluorescence slope in [6] is -0.00014 (inactive). Also, the slope in [7] is 0.00647 (inactive). For the same molecule, the molecule was called inactive in assay [8].

As for `COc1ccc(OC)c(C2=Nn3c(nnc3-c3ccco3)SC2)c1`, in assay [1], the cell count was 675. The inhibition in assay [1] was 1.9% (inactive); in assay [2], -139% (inactive); in [4], -2.47% (inactive); in assay [9], -10.3% (inactive). This molecule also showed a nuclei count in assay [2] of 150%. Also, the z-score in assay [3] (setting [10]) was -0.0454; in assay [3] (setting [11]) it was 1.22; in assay [3] (setting [12]), 0.484. The fluorescence slope in assay [5] is -0.399 (inactive). Further, the NADPH fluorescence slope in assay [6] is -0.000127 (inactive). Besides, in assay [7], the slope is 0.00666 (inactive). Besides, the outcome in assay [8] was inactive.

For `CC1(C)CN(O)CCN1O`, the cell count in assay [1] came to 325. For the same molecule, the inhibition was -5.3% (inactive) in assay [1], -130% (inactive) in [2], -10.1% (inactive) in [4] and 12% (inactive) in assay [9]. This molecule also yielded a nuclei count in assay [2] of 104%. The z-score in [3] (setting [10]) is -0.173; in assay [3] (setting [11]) it was -0.721; in [3] (setting [12]), -0.0914. For the same molecule, the fluorescence slope in [5] was -0.452 (inactive). In assay [6], the NADPH fluorescence slope is -1.8e-06 (inactive). In assay [7], the slope is 0.00611 (inactive). Also, the molecule was called inactive in assay [8].

With `COc1ccc(C(=O)CSC2=C(C#N)C3(CCCCC3)C(C#N)=C(N)N2)cc1`, in assay [1], the cell count is 705. Besides, the inhibition was -13.2% (inactive) in assay [1], -25.4% (inactive) in [2], 2.71% (inactive) in [4] and -3.04% (inactive) in [9]. This molecule also returned a nuclei count in assay [2] of 192%. For the same molecule, the z-score was -0.688 in [3] (setting [10]), 1.18 in assay [3] (setting [11]) and 0.232 in [3] (setting [12]). Also, the fluorescence slope in [5] was -0.393 (inactive). Further, in assay [6], the NADPH fluorescence slope is -3.2e-05 (inactive). For the same molecule, the slope in [7] was 0.00422 (inactive). The call in assay [8] was inactive.

On to `O=C(CCN1CCCCC1)Nc1cccc(Cl)c1`, for which the cell count in [1] turned out to be 336. Also, the inhibition is -14.7% (inactive) in [1], -49.9% (inactive) in assay [2], -3.5% (inactive) in assay [4] and -5.09% (inactive) in [9]. In [2], this molecule gave a nuclei count of 138%. Also, the z-score was -1.72 in assay [3] (setting [10]), 0.965 in [3] (setting [11]) and 0.516 in [3] (setting [12]). The fluorescence slope in assay [5] is -0.42 (inactive). Moreover, the NADPH fluorescence slope in [6] was -0.000129 (inactive). In addition, the slope in [7] was 0.0069 (inactive). Further, in assay [8], the molecule was called inactive.

On to `O=C(CN1C(=O)c2ccccc2C1=O)NCc1ccncc1`, for which the cell count in [1] was found to be 357. The inhibition in [1] is -6.8% (inactive); in [2], -60.9% (inactive); in assay [4], -10.6% (inactive); in [9], 31% (inactive). This molecule yielded a nuclei count in assay [2] of 167%. Also, the z-score in [3] (setting [10]) was 0.341; in [3] (setting [11]), -1.51; in assay [3] (setting [12]), 1.76. Besides, the fluorescence slope in [5] is -0.432 (inactive). Besides, the NADPH fluorescence slope in assay [6] is -0.000133 (inactive). For the same molecule, the slope in assay [7] was 0.00529 (inactive). Moreover, in [8], the molecule was classed as inactive.

On to `Cc1ccc(-c2ccc(/C=N/c3ncn[nH]3)o2)cc1Cl`, for which the cell count in assay [1] is 555. The inhibition in assay [1] was -7% (inactive); in [2] it was 17.3% (inactive); in assay [4] it was 4.72% (inactive); in [9] it was 0.03% (inactive). In [2], this molecule registered a nuclei count of 119%. Besides, the z-score in assay [3] (setting [10]) was found to be 1.47; in [3] (setting [11]), 1.26; in assay [3] (setting [12]), 0.207. In [5], the fluorescence slope is -0.446 (inactive). Further, the NADPH fluorescence slope in assay [6] was -1.9e-05 (inactive). Also, in [7], the slope is 0.00689 (inactive). Further, in [8], the call was inactive.

On to `COc1ccc(/C(O)=C2\C(=O)C(=O)N(CCN3CCOCC3)C2c2ccccc2OC)cc1` (centres undefined), for which, in assay [1], the cell count worked out at 562. The inhibition was -10.5% (inactive) in [1], -38.1% (inactive) in assay [2], -7.86% (inactive) in assay [4] and -2.72% (inactive) in assay [9]. The same molecule gave a nuclei count in [2] of 164%. The z-score in [3] (setting [10]) is 1.03; in [3] (setting [11]), -1.74; in [3] (setting [12]), 0.476. In addition, the fluorescence slope in assay [5] was -0.486 (inactive). In [6], the NADPH fluorescence slope was -2.2e-05 (inactive). Also, in assay [7], the slope was 0.00695 (inactive). In [8], the molecule was called inactive.

As to `C=CCSc1nc(C)c(CC=C)c(=O)[nH]1`, the cell count in assay [1] is 482. The inhibition in assay [1] is -4.7% (inactive); in assay [2], -71.1% (inactive); in assay [4], 11.9% (inactive); in [9], 31.6% (inactive). The molecule also gave a nuclei count in assay [2] of 87.6%. The z-score in [3] (setting [10]) is 0.711; in assay [3] (setting [11]), -0.59; in [3] (setting [12]), 0.352. For the same molecule, the fluorescence slope in assay [5] is -0.472 (inactive). Moreover, the NADPH fluorescence slope in assay [6] is -1.2e-06 (inactive). For the same molecule, in [7], the slope was 0.00783 (inactive). The outcome in [8] was inactive.

`CCCc1nnc(NC(=O)c2c(O)c3c([nH]c2=O)CCCC3)s1`: the cell count in assay [1] stood at 312. Besides, the inhibition in [1] is -15.5% (inactive); in assay [2] it was -42.9% (inactive); in assay [4] it was 17.5% (inactive); in assay [9], 14% (inactive). Moreover, the nuclei count in assay [2] came to 134%. The z-score in assay [3] (setting [10]) was -0.253; in assay [3] (setting [11]) it was -0.454; in [3] (setting [12]), -0.547. For the same molecule, the fluorescence slope in [5] is -0.423 (inactive). Moreover, the NADPH fluorescence slope in [6] was -3.6e-05 (inactive). For the same molecule, the slope in [7] was 0.00662 (inactive). For the same molecule, the outcome in assay [8] was inactive.
